Measurements from ChEMBL document CHEMBL1926642, “Relevance of the C-5 position to schweinfurthin induced cytotoxicity” (2011).

What was measured:
Format in all cases: functional
HCC 2998 = assay: Growth inhibition of human HCC2998 cells after 48 hrs by sulforhodamine B assay; conditions: HCC 2998, 48 h
MOLT-4 = assay: Growth inhibition of human MOLT4 cells after 48 hrs by sulforhodamine B assay; conditions: MOLT-4, 48 h
CAKI-1 = assay: Growth inhibition of human Caki1 cells after 48 hrs by sulforhodamine B assay; conditions: CAKI-1, 48 h
SK-MEL-2 = assay: Growth inhibition of human SK-MEL-2 cells after 48 hrs by sulforhodamine B assay; conditions: SK-MEL-2, 48 h
LOX IMVI = assay: Growth inhibition of human LOXIMVI cells after 48 hrs by sulforhodamine B assay
MDA-MB-435 = assay: Growth inhibition of human MDA-MB-435 cells after 48 hrs by sulforhodamine B assay; conditions: MDA-MB-435, 48 h
EKVX = assay: Growth inhibition of human EKVX cells after 48 hrs by sulforhodamine B assay
SW-620 = assay: Growth inhibition of human SW620 cells after 48 hrs by sulforhodamine B assay; conditions: SW-620, 48 h
UACC-257 = assay: Growth inhibition of human UACC257 cells after 48 hrs by sulforhodamine B assay; conditions: UACC-257, 48 h
[1] = Growth inhibition of human Hs 578T cells after 48 hrs by sulforhodamine B assay
NCI/ADR-RES = assay: Growth inhibition of human NCI/ADR-RES cells after 48 hrs by sulforhodamine B assay
UO-31 = assay: Growth inhibition of human UO31 cells after 48 hrs by sulforhodamine B assay; conditions: UO-31, 48 h
SF-539 = assay: Growth inhibition of human SF539 cells after 48 hrs by sulforhodamine B assay; conditions: SF-539, 48 h
OVCAR-4 = assay: Growth inhibition of human OVCAR4 cells after 48 hrs by sulforhodamine B assay; conditions: OVCAR-4, 48 h
HCT-116 = assay: Growth inhibition of human HCT116 cells after 48 hrs by sulforhodamine B assay; conditions: HCT-116, 48 h
NCI-H226 = assay: Growth inhibition of human NCI-H226 cells after 48 hrs by sulforhodamine B assay; conditions: NCI-H226, 48 h
ACHN = assay: Growth inhibition of human ACHN cells after 48 hrs by sulforhodamine B assay
OVCAR-3 = assay: Growth inhibition of human OVCAR3 cells after 48 hrs by sulforhodamine B assay; conditions: OVCAR-3, 48 h
TK-10 = assay: Growth inhibition of human TK10 cells after 48 hrs by sulforhodamine B assay; conditions: TK-10, 48 h
U-251 = assay: Growth inhibition of human U251 cells after 48 hrs by sulforhodamine B assay; conditions: U-251, 48 h
HT-29 = assay: Growth inhibition of human HT-29 cells after 48 hrs by sulforhodamine B assay; conditions: HT-29, 48 h
MDA-MB-468 = assay: Growth inhibition of human MDA-MB-468 cells after 48 hrs by sulforhodamine B assay; conditions: MDA-MB-468, 48 h
K562 = assay: Growth inhibition of human K562 cells after 48 hrs by sulforhodamine B assay; conditions: K562, 48 h
SF-268 = assay: Growth inhibition of human SF268 cells after 48 hrs by sulforhodamine B assay; conditions: SF-268, 48 h
HL-60(TB) = assay: Growth inhibition of human HL-60(TB) cells after 48 hrs by sulforhodamine B assay; conditions: HL-60, 48 h
Method in brief: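 Run in the NCI 60 cell-line screen as the full 5-dose assay that follows initial single-dose testing; GI50 is read from the dose series.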

BT-549 = assay: Growth inhibition of human BT549 cells after 48 hrs by sulforhodamine B assay; conditions: BT-549, 48 h
RPMI-8226 = assay: Growth inhibition of human RPMI8226 cells after 48 hrs by sulforhodamine B assay; conditions: RPMI-8226, 48 h
NCI-H522 = assay: Growth inhibition of human NCI-H522 cells after 48 hrs by sulforhodamine B assay; conditions: NCI-H522, 48 h
A498 = assay: Growth inhibition of human A498 cells after 48 hrs by sulforhodamine B assay; conditions: A498, 48 h
COLO 205 = assay: Growth inhibition of human COLO205 cells after 48 hrs by sulforhodamine B assay; conditions: COLO 205, 48 h
M14 = assay: Growth inhibition of human M14 cells after 48 hrs by sulforhodamine B assay; conditions: M14, 48 h
SK-MEL-28 = assay: Growth inhibition of human SK-MEL-28 cells after 48 hrs by sulforhodamine B assay; conditions: SK-MEL-28, 48 h
[2] = read-out: pLC50 (the source's name) (converted)

Q: What does the source list for `COCOc1cc(/C=C/c2cc(CO)c3c(c2)C[C@@H]2C(C)(C)[C@H](O)CC[C@@]2(C)O3)cc(OC)c1C/C=C(\C)CCC=C(C)C`?
A: GI50 (HCC 2998): 10.7 µM; LC50 (HCC 2998): 70.8 µM; TGI (HCC 2998; read-out: pTGI (converted)): 27.5 µM; GI50 (MOLT-4): 0.398 µM; LC50 (MOLT-4): > 100 µM; TGI (MOLT-4; read-out: pTGI (converted)): > 100 µM; GI50 (CAKI-1): 0.813 µM; LC50 (CAKI-1): > 100 µM; TGI (CAKI-1; read-out: pTGI (converted)): 15.1 µM; GI50 (SK-MEL-2): 17.8 µM; LC50 (SK-MEL-2): > 100 µM; TGI (SK-MEL-2; read-out: pTGI (converted)): 66.1 µM; GI50 (LOX IMVI): 0.55 µM; LC50 (LOX IMVI): 18.2 µM; TGI (LOX IMVI; read-out: pTGI (converted)): 3.02 µM; GI50 (MDA-MB-435): 1.38 µM; LC50 (MDA-MB-435): > 100 µM; TGI (MDA-MB-435; read-out: pTGI (converted)): 56.2 µM; GI50 (EKVX): 4.47 µM; LC50 (50% lethal concentration) (EKVX): > 100 µM; TGI (EKVX; read-out: pTGI (converted)): 83.2 µM; GI50 (SW-620): 1.95 µM; LC50 (SW-620): 67.6 µM; TGI (SW-620; read-out: pTGI (converted)): 13.5 µM; GI50 (UACC-257): 3.47 µM; LC50 (UACC-257): > 100 µM; TGI (UACC-257; read-out: pTGI (converted)): 39.8 µM; GI50 [1]: 0.55 µM; CC50 [1, 2]: > 100 µM; TGI ([1]; read-out: pTGI (converted)): > 100 µM; GI50 (NCI/ADR-RES): 8.13 µM; LC50 (NCI/ADR-RES): 95.5 µM; TGI (NCI/ADR-RES; read-out: pTGI (converted)): 29.5 µM; GI50 (UO-31): 0.501 µM; LC50 (UO-31): 93.3 µM; TGI (UO-31; read-out: pTGI (converted)): 15.1 µM; GI50 (SF-539): 0.141 µM; LC50 (SF-539): > 100 µM; TGI (SF-539; read-out: pTGI (converted)): 12.6 µM; GI50 (OVCAR-4): 7.24 µM; LC50 (OVCAR-4): > 100 µM; TGI (OVCAR-4; read-out: pTGI (converted)): 44.7 µM; GI50 (HCT-116): 3.47 µM; LC50 (HCT-116): 45.7 µM; TGI (HCT-116; read-out: pTGI (converted)): 18.2 µM; GI50 (NCI-H226): 14.5 µM; LC50 (NCI-H226): 64.6 µM; TGI (NCI-H226; read-out: pTGI (converted)): 30.2 µM; GI50 (ACHN): 2.24 µM; LC50 (ACHN): > 100 µM; TGI (ACHN; read-out: pTGI (converted)): 50.1 µM; GI50 (OVCAR-3): 12.6 µM; LC50 (OVCAR-3): 60.3 µM; TGI (OVCAR-3; read-out: pTGI (converted)): 27.5 µM; GI50 (TK-10): 15.8 µM; LC50 (TK-10): > 100 µM; TGI (TK-10; read-out: pTGI (converted)): 41.7 µM; GI50 (U-251): 0.275 µM; LC50 (U-251): 53.7 µM; TGI (U-251; read-out: pTGI (converted)): 15.5 µM; GI50 (HT-29): 2.04 µM; LC50 (concentration killing 50% of cells) (HT-29): > 100 µM; TGI (HT-29; read-out: pTGI (converted)): 19.1 µM; GI50 (MDA-MB-468): 1.78 µM; LC50 (MDA-MB-468): 49 µM; TGI (MDA-MB-468; read-out: pTGI (converted)): 12.3 µM; GI50 (K562): 2.51 µM; LC50 (K562): > 100 µM; TGI (K562; read-out: pTGI (converted)): 28.8 µM; GI50 (SF-268): 4.07 µM; LC50 (SF-268): 55 µM; TGI (SF-268; read-out: pTGI (converted)): 20.9 µM; GI50 (HL-60(TB)): 0.661 µM; CC50 (HL-60(TB); [2]): > 100 µM; TGI (HL-60(TB); read-out: pTGI (converted)): 33.9 µM; GI50 (BT-549): 1.38 µM; LC50 (BT-549): 50.1 µM; TGI (BT-549; read-out: pTGI (converted)): 17.8 µM; GI50 (RPMI-8226): 0.479 µM; LC50 (RPMI-8226): > 100 µM; TGI (RPMI-8226; read-out: pTGI (converted)): > 100 µM; GI50 (NCI-H522): 10.5 µM; LC50 (NCI-H522): 77.6 µM; TGI (NCI-H522; read-out: pTGI (converted)): 28.2 µM; GI50 (A498): 0.933 µM; LC50 (A498): 50.1 µM; TGI (A498; read-out: pTGI (converted)): 19.5 µM; GI50 (COLO 205): 3.55 µM; LC50 (COLO 205): 66.1 µM; TGI (COLO 205; read-out: pTGI (converted)): 14.1 µM; GI50 (M14): 0.692 µM; LC50 (M14): > 100 µM; TGI (M14; read-out: pTGI (converted)): 21.9 µM; GI50 (SK-MEL-28): 1.2 µM; CC50 (SK-MEL-28; [2]): > 100 µM; TGI (SK-MEL-28; read-out: pTGI (converted)): 30.9 µM
